Structures are written as SMILES.

A short description of the data set: Toxicity liver stage against HepG2, at 10uM. Set-up: test concentration 10 uM, cell line HepG2-A16-CD81EGFP. To be noted: human, HepG2-A16-CD81EGFP cells; read-out: INHIBITION
It counts as cell-based. Put shortly: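 Uninfected HepG2-A16-CD81EGFP cells, 3 × 10^3 per well, 1536-well, plated on prespotted compound at 10 μM final, parasite-free screening media added to match infected plates; puromycin 10 μM positive, DMSO 0.5% negative; run in parallel with 48 h PbLuc assay at 37 °C, 5% CO2; viability by CellTiter-Glo luminescence, normalized to controls.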
On to `COc1ccccc1-c1nnc([C@H]2CCN(C(C)=O)C2)o1`, for which the cytotoxicity at 10 µM was 4.71%. Take `O=C(c1cnc(NCc2sccc2Br)c(Cl)c1)N1CCCCC1`: the cytotoxicity at 10 µM turned out to be 6.36%. In the case of `CCc1c(C(=O)N2CCN(C)[C@@H]3CS(=O)(=O)C[C@@H]32)[nH]c2ccccc12` it was -6.08%; in that of `O=C(c1cnc(-c2ccco2)s1)N1CCCCC1Cn1cccn1` (stereo not drawn), -5.83%.

Turning to `CCC(=O)N1CCCC(c2cc(Nc3ncccn3)nc(C)n2)C1` (stereo not drawn), the cytotoxicity at 10 µM was -3.48%.

Take `CCOC(=O)CNc1nc(C(C)(C)C)nc2c1cnn2C`: the cytotoxicity at 10 µM is -12.8%. In the case of `COc1cc(C(=O)O)cc(I)c1OCC(=O)NCCc1ccccc1` it was -11.9%. In the case of `CS(=O)(=O)N1CCC(Oc2ccc(C#N)cc2)CC1` it was -8.97%. For the molecule `c1coc(-c2[nH]c3ncccc3c2CN2CCCOCC2)c1`, the cytotoxicity at 10 µM is -5.44%. `O=C(C1CCCCC1)N1CCC(n2nc(-c3ccco3)ccc2=O)CC1`: the cytotoxicity at 10 µM is -16.6%. With `c1cncc(CNCc2cccs2)c1`, the cytotoxicity at 10 µM turned out to be 10.1%. In the case of `Cn1c(CO[C@H]2CN(S(C)(=O)=O)C[C@H]2F)nc2ccccc21` it was -0.714%; in that of `COC(=O)C1(C)CCN(C(=O)NCCc2c(C)[nH]c3ccccc23)C1` (stereo not drawn), 0.807%. In the case of `Nc1nc(CC(=O)N2CCCC(CCc3cccc(F)c3)C2)cc(=O)[nH]1` (stereo not drawn), the cytotoxicity at 10 µM is -6.12%. In the case of `Cc1n[nH]c(C)c1CNC(=O)c1cn(CCC2CCCCN2)nn1` (stereo not drawn) it was 1.61%. For `Cc1ccc(NC(=O)N2CCN(Cc3noc(C4CC4)n3)CC2)cc1`, the cytotoxicity at 10 µM was found to be 4.88%. For `COc1cc(N2C[C@@H]3COC[C@]3(COc3cccnc3)C2)ncn1`, the cytotoxicity at 10 µM is 2.13%. In the case of `CC(C)c1ccc(C(O)CN2CCN(Cc3nccn3C)CC2)cc1` (stereo not drawn) it was -38.3%; in that of `c1ccc(CN2C[C@H]3CC[C@@H](C2)N(Cc2nnc(C4CC4)o2)C3)cc1`, -8.42%. Consider `O=C1CO[C@H]2CN(S(=O)(=O)c3ccccc3)C[C@H]2N1Cc1ccccn1`, for which the cytotoxicity at 10 µM is -1.11%. Take `Cc1cccc(Oc2ccccc2CNC(=O)C2CCC(=O)NC2)c1` (stereo not drawn): the cytotoxicity at 10 µM came to 10.6%. Turning to `CN1CCCN(C(=O)c2cccn2-c2ccc3c(c2)OCCO3)CC1`, the cytotoxicity at 10 µM amounted to 1.03%.

Consider `Cc1cc(C)n(C2CCCN(C(=O)COCC(F)(F)F)C2)n1` (stereo not drawn), for which the cytotoxicity at 10 µM was -4.3%. In the case of `Cc1ccc(N2CC3(COCCN(Cc4cnn(C)c4)C3)OCC2=O)s1` (stereo not drawn) it was -5.18%; in that of `Cc1cnc(CCNC(=O)NCCc2ccc(O)cc2)s1`, -0.276%. Consider `CN(C)C(=O)C1CCN(C(=O)c2c[nH]c3cc(Cl)ccc23)CC1`, for which the cytotoxicity at 10 µM is -0.983%. As for `COCc1nnc(NC(=O)c2cn(C(C)C)c3ccc(OC)cc23)s1`, the cytotoxicity at 10 µM was -5.86%. Consider `Cc1nn(C(C)C)c2cn(CC(=O)NC3CCSCC3)nc12`, for which the cytotoxicity at 10 µM is -2.72%. As to `Cc1ncsc1C(=O)N1CCCC(c2nccn2Cc2cscn2)C1` (stereo not drawn), the cytotoxicity at 10 µM is -0.0612%. Consider `CC(C)N(C)Cc1cc(=O)n2c(n1)CN(C(=O)c1ccnnc1)CCC2`, for which the cytotoxicity at 10 µM was 2.95%.

As for `CN(Cc1ccco1)C(=O)CN1CCCC1Cn1cncn1` (stereo not drawn), the cytotoxicity at 10 µM is -24.1%. In the case of `COC(=O)c1sccc1S(=O)(=O)N1CCc2c(ncnc2N(C)C)C1` it was -1.6%. Consider `Cc1cc(O)nc(C2CN(CC3(O)CCOCC3)CCO2)n1` (stereo not drawn), for which the cytotoxicity at 10 µM was -18.3%. The figure for `O=C(NCCc1cccnc1)c1nc2c(s1)CCCN2C(=O)C1CC1` is -91.5%; for `CN1CCN(CC2(O)CCN(C(=O)CCc3ccccc3F)C2)CC1` (stereo not drawn) it is -2%; for `CC(=O)N[C@@H]1CN(C(=O)c2cc3sccc3[nH]2)C[C@H]1c1ccc(C)o1` it is 8.98%. The figure for `CC(C)N(C)S(=O)(=O)N(C)Cc1cnn(C)c1` is 7.2%; for `Cc1cc(C)n(CC2CCCN2CC(=O)N(C)CCC#N)n1` (stereo not drawn) it is -14.8%.

The values are drawn from ChEMBL document CHEMBL4513216, “Probing the Open Global Health Chemical Diversity Library for Multistage-Active Starting Points for Next-Generation Antimalarials” (ACS Infect Dis, 2020).
